Results published in ChEMBL document CHEMBL1145212, “Fluorinated diaryl sulfides as serotonin transporter ligands: synthesis, structure-activity relationship study, and in vivo evaluation of fluorine-18-labeled compounds as PET imaging agents” (J Med Chem, 2005).

Legend:
Rattus norvegicus [1] = assay: Biodistribution of [18F]AFP in rat hypothalamus at 120 min postinjection in vivo; type: ADME, organism-based; conditions: 2 h
Rattus norvegicus [2] = assay: Biodistribution of [18F]AFP in rat frontal cortex at 10 min postinjection in vivo; type: ADME, organism-based
Rattus norvegicus [3] = assay: Biodistribution of [18F]-AFP in rat frontal cortex at 30 min postinjection in vivo; type: ADME, organism-based; conditions: 0.5 h
Summary of the method: (§1)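 Male Sprague-Dawley rats, three per time point, received the F-18 radioligand in saline (~20 µCi per rat at injection) by tail vein. Under CO2 anesthesia they were decapitated at 10, 30, 60, 90 or 120 min. Blood and dissected brain regions were weighed and gamma counted. Activity was decay-corrected, and injected dose was corrected for tail residual activity. Uptake was expressed as %ID/g versus injectate standards, mean ± SD.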

Rattus norvegicus [4] = assay: Biodistribution of [18F]-AFP in rat frontal cortex at 60 min postinjection in vivo; type: ADME, organism-based; conditions: 1 h; summary of the method: as §1
Rattus norvegicus [5] = assay: Biodistribution of [18F]AFP in rat frontal cortex at 90 min postinjection in vivo; type: ADME, organism-based; conditions: 1.5 h
Rattus norvegicus [6] = assay: Biodistribution of [18F]AFP in rat frontal cortex at 120 min postinjection in vivo; type: ADME, organism-based; conditions: 2 h
Rattus norvegicus [7] = assay: Biodistribution of [18F]AFP in rat blood at 30 min postinjection in vivo; type: ADME, organism-based; conditions: 0.5 h
Rattus norvegicus [8] = assay: Biodistribution of [18F]AFP in rat blood at 60 min postinjection in vivo; type: ADME, organism-based; conditions: 1 h
Rattus norvegicus [9] = assay: Biodistribution of [18F]AFP in rat blood at 90 min postinjection in vivo; type: ADME, organism-based; conditions: 1.5 h
Rattus norvegicus [10] = assay: Biodistribution of [18F]AFP in rat striatum 60 min postinjection in vivo; type: ADME, organism-based; conditions: 1 h
Rattus norvegicus [11] = assay: Biodistribution of [18F]-AFP in rat blood at 120 min postinjection in vivo; type: ADME, organism-based; conditions: 2 h; summary of the method: as §1
Rattus norvegicus [12] = assay: Biodistribution of [18F]AFP in rat striatum at 10 min postinjection in vivo; type: ADME, organism-based
Rattus norvegicus [13] = assay: Biodistribution of [18F]AFP in rat striatum at 30 min postinjection in vivo; type: ADME, organism-based; conditions: 0.5 h
Rattus norvegicus [14] = species: Rattus norvegicus; assay: Specific binding of [18F]AFA in striatum of rat pretreated with compound 7f; n=3; type: functional
Rattus norvegicus [15] = species: Rattus norvegicus; assay: Specific binding of [18F]AFA in thalamus of rat pretreated with compound 7f; n=3; type: functional
Rattus norvegicus [16] = species: Rattus norvegicus; assay: Specific binding of [18F]AFA in hippocampus of rat pretreated with compound 7f; n=3; type: functional
Rattus norvegicus [17] = species: Rattus norvegicus; assay: Specific binding of [18F]AFA in hypothalamus of rat pretreated with compound 7f; n=3; type: functional
Rattus norvegicus [18] = species: Rattus norvegicus; assay: Specific binding of [18F]-AFA in frontal cortex of rat pretreated with compound 7f; n=3; type: functional
Rattus norvegicus [19] = assay: Biodistribution of [18F]AFP in rat hypothalamus at 30 min postinjection in vivo; type: ADME, organism-based; conditions: 0.5 h
Rattus norvegicus [20] = assay: Biodistribution of [18F]AFP in rat hypothalamus at 60 min postinjection in vivo; type: ADME, organism-based; conditions: 1 h
Rattus norvegicus [21] = assay: Biodistribution of [18F]AFP in rat hypothalamus at 90 min postinjection in vivo; type: ADME, organism-based; conditions: 1.5 h
Rattus norvegicus [22] = assay: Biodistribution of [18F]AFP in rat blood at 10 min postinjection in vivo; type: ADME, organism-based
Rattus norvegicus [23] = assay: Biodistribution of [18F]-AFP in rat cerebellum at 30 min postinjection in vivo; type: ADME, organism-based; conditions: 0.5 h; summary of the method: as §1
Rattus norvegicus [24] = assay: Biodistribution of [18F]AFP in rat cerebellum at 60 min postinjection in vivo; type: ADME, organism-based; conditions: 1 h
Rattus norvegicus [25] = assay: Biodistribution of [18F]AFP in rat cerebellum at 90 min postinjection in vivo; type: ADME, organism-based; conditions: 1.5 h
Rattus norvegicus [26] = assay: Biodistribution of [18F]AFP in rat cerebellum at 120 min postinjection in vivo; type: ADME, organism-based; conditions: 2 h
Rattus norvegicus [27] = assay: Biodistribution of [18F]-AFP in rat hippocampus at 10 min postinjection in vivo; type: ADME, organism-based; summary of the method: as §1
Rattus norvegicus [28] = assay: Biodistribution of [18F]AFP in rat hippocampus at 30 min postinjection in vivo; type: ADME, organism-based; conditions: 0.5 h
Rattus norvegicus [29] = assay: Biodistribution of [18F]-AFP in rat hippocampus at 60 min postinjection in vivo; type: ADME, organism-based; conditions: 1 h; summary of the method: as §1
Rattus norvegicus [30] = assay: Biodistribution of [18F]AFP in rat hippocampus at 90 min postinjection in vivo; type: ADME, organism-based; conditions: 1.5 h
Rattus norvegicus [31] = assay: Biodistribution of [18F]AFP in rat hippocampus at 120 min postinjection in vivo; type: ADME, organism-based; conditions: 2 h
Rattus norvegicus [32] = assay: Biodistribution of [18F]AFP in rat hypothalamus at 10 min postinjection in vivo; type: ADME, organism-based
Rattus norvegicus [33] = assay: Biodistribution of [18F]AFP in rat striatum at 90 min postinjection in vivo; type: ADME, organism-based; conditions: 1.5 h
Rattus norvegicus [34] = assay: Biodistribution of [18F]AFP in rat thalamus at 10 min postinjection in vivo; type: ADME, organism-based
Rattus norvegicus [35] = assay: Biodistribution of [18F]AFP in rat thalamus at 60 min postinjection in vivo; type: ADME, organism-based; conditions: 1 h
Rattus norvegicus [36] = assay: Biodistribution of [18F]AFP in rat thalamus at 90 min postinjection in vivo; type: ADME, organism-based; conditions: 1.5 h
Rattus norvegicus [37] = assay: Biodistribution of [18F]AFP in rat striatum at 120 min postinjection in vivo; type: ADME, organism-based; conditions: 2 h
Rattus norvegicus [38] = assay: Biodistribution of [18F]AFP in rat thalamus at 120 min postinjection in vivo; type: ADME, organism-based; conditions: 2 h
Rattus norvegicus [39] = assay: Biodistribution of [18F]AFP in rat thalamus at 30 min postinjection in vivo; type: ADME, organism-based; conditions: 0.5 h
Rattus norvegicus [40] = assay: Biodistribution of [18F]-AFP in rat cerebellum at 10 min postinjection in vivo; type: ADME, organism-based; summary of the method: as §1

With `CN(C)Cc1ccccc1Sc1ccc(CCC[18F])cc1N` as the compound, how does the Biodistribution (Rattus norvegicus [1]) read?
The Biodistribution was 0.1 %ID/g.

What about the Biodistribution (Rattus norvegicus [2]) of the same compound?
The Biodistribution was 0.47 %ID/g.

And the Biodistribution (Rattus norvegicus [3])?
The Biodistribution was 0.21 %ID/g.

And the Biodistribution (Rattus norvegicus [4])?
The Biodistribution was 0.12 %ID/g.

What about the Biodistribution (Rattus norvegicus [5]) of the same compound?
Its Biodistribution is 0.05 %ID/g.

And the Biodistribution (Rattus norvegicus [6])?
Its Biodistribution is 0.08 %ID/g.

And the Biodistribution (Rattus norvegicus [7])?
The Biodistribution was 0.15 %ID/g.

What about the Biodistribution (Rattus norvegicus [8]) of the same compound?
The Biodistribution was 0.14 %ID/g.

What about the Biodistribution (Rattus norvegicus [9]) of the same compound?
Its Biodistribution is 0.08 %ID/g.

And the Biodistribution (Rattus norvegicus [10])?
Its Biodistribution is 0.11 %ID/g.

And the Biodistribution (Rattus norvegicus [11])?
The Biodistribution was 0.04 %ID/g.

What about the Biodistribution (Rattus norvegicus [12]) of the same compound?
Its Biodistribution is 0.41 %ID/g.

And the Biodistribution (Rattus norvegicus [13])?
The Biodistribution was 0.21 %ID/g.

And the Specific binding (Rattus norvegicus [14])?
The Specific binding was 0.07 %ID/g.

And the Specific binding (Rattus norvegicus [15])?
Its Specific binding is 0.35 %ID/g.

What about the Specific binding (Rattus norvegicus [16]) of the same compound?
Its Specific binding is 0.03 %ID/g.

What about the Specific binding (Rattus norvegicus [17]) of the same compound?
Its Specific binding is 0.26 %ID/g.

And the Specific binding (Rattus norvegicus [18])?
The Specific binding was 0.05 %ID/g.

What about the Biodistribution (Rattus norvegicus [19]) of the same compound?
The Biodistribution was 0.21 %ID/g.

What about the Biodistribution (Rattus norvegicus [20]) of the same compound?
The Biodistribution was 0.13 %ID/g.

What about the Biodistribution (Rattus norvegicus [21]) of the same compound?
The Biodistribution was 0.1 %ID/g.

And the Biodistribution (Rattus norvegicus [22])?
Its Biodistribution is 0.18 %ID/g.

And the Biodistribution (Rattus norvegicus [23])?
Its Biodistribution is 0.14 %ID/g.

And the Biodistribution (Rattus norvegicus [24])?
Its Biodistribution is 0.07 %ID/g.

What about the Biodistribution (Rattus norvegicus [25]) of the same compound?
Its Biodistribution is 0.03 %ID/g.

And the Biodistribution (Rattus norvegicus [26])?
Its Biodistribution is 0.03 %ID/g.

What about the Biodistribution (Rattus norvegicus [27]) of the same compound?
The Biodistribution was 0.36 %ID/g.

And the Biodistribution (Rattus norvegicus [28])?
The Biodistribution was 0.19 %ID/g.

And the Biodistribution (Rattus norvegicus [29])?
Its Biodistribution is 0.13 %ID/g.

What about the Biodistribution (Rattus norvegicus [30]) of the same compound?
The Biodistribution was 0.07 %ID/g.

What about the Biodistribution (Rattus norvegicus [31]) of the same compound?
The Biodistribution was 0.08 %ID/g.

What about the Biodistribution (Rattus norvegicus [32]) of the same compound?
Its Biodistribution is 0.42 %ID/g.

And the Biodistribution (Rattus norvegicus [33])?
Its Biodistribution is 0.08 %ID/g.

And the Biodistribution (Rattus norvegicus [34])?
The Biodistribution was 0.44 %ID/g.

And the Biodistribution (Rattus norvegicus [35])?
Its Biodistribution is 0.16 %ID/g.

What about the Biodistribution (Rattus norvegicus [36]) of the same compound?
Its Biodistribution is 0.1 %ID/g.

And the Biodistribution (Rattus norvegicus [37])?
The Biodistribution was 0.08 %ID/g.

What about the Biodistribution (Rattus norvegicus [38]) of the same compound?
The Biodistribution was 0.1 %ID/g.

And the Biodistribution (Rattus norvegicus [39])?
Its Biodistribution is 0.28 %ID/g.

And the Biodistribution (Rattus norvegicus [40])?
Its Biodistribution is 0.31 %ID/g.
